In ChEMBL document CHEMBL4513216, “Probing the Open Global Health Chemical Diversity Library for Multistage-Active Starting Points for Next-Generation Antimalarials” (ACS Infect Dis, 2020):

Assay: Toxicity liver stage against HepG2, at 10uM
Format: cell-based
Set-up: test concentration 10 uM, cell line HepG2-A16-CD81EGFP
Details: human, HepG2-A16-CD81EGFP cells; read-out: INHIBITION
Procedure, shortened: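 Uninfected HepG2-A16-CD81EGFP cells, 3 × 10^3 per well, 1536-well, plated on prespotted compound at 10 μM final, parasite-free screening media added to match infected plates; puromycin 10 μM positive, DMSO 0.5% negative; run in parallel with 48 h PbLuc assay at 37 °C, 5% CO2; viability by CellTiter-Glo luminescence, normalized to controls.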

| SMILES | cytotoxicity at 10 µM [%] |
| --- | --- |
| CS(=O)(=O)c1cccc2c1CCCN2C(=O)Cc1cccc(F)c1 | 8.14 |
| COCC(=O)N1CCN(CCn2cccn2)c2nc(C)ccc2C1 | 10.5 |
| Cc1ncsc1C(=O)NCC1SCCc2ccccc21 (stereo not drawn) | -8.21 |
| NC(=O)NCC(=O)N1CCCC(c2nccn2CC2CCC2)C1 (stereo not drawn) | -4.59 |
| CCOc1ccc(Cl)c(C(=O)N2CCCSCC2)n1 | -4.03 |
| CCc1nccn1C1CCCN(C(=O)CCc2nccs2)C1 (stereo not drawn) | -14.3 |
| CC(=O)N1CCCC1c1ccnc(Nc2cncnc2)n1 (stereo not drawn) | -25.6 |
| CC(C)Cn1cc(NC(=O)N2CCOC(c3ccccc3)C2)cn1 (stereo not drawn) | 7.59 |
| COCC(=O)NCc1cccc(Br)c1 | -4.2 |
| CN(Cc1noc2c1CCCC2)C(=O)Nc1cncc(F)c1 | 2.26 |
| COCCN1C(=O)[C@]2(CC[C@@H]3CN(S(=O)(=O)CC(C)C)C[C@@H]32)N=C1C | -69.3 |
| CCc1nnc2n1CCN(Cc1csc(-c3cnn(C)c3)n1)C2 | 18.4 |
| Cn1ccc2ccc(C(=O)Nc3nc[nH]n3)cc21 | -1.55 |
| Cc1oc(-c2nc(C#N)c(NCC(C)C)o2)cc1S(=O)(=O)N1CCCC1 | 13.1 |
| CN(c1ccc(Cl)c(C(=O)NCCCN2CCOCC2)c1)S(C)(=O)=O | 1.05 |
| CN1CCC(NC(=O)Nc2cnn(-c3ccccc3Cl)c2)C1=O (stereo not drawn) | -4.17 |
| CN1CCN(CCCNCc2cc(O)c3cc(F)ccc3n2)CC1 | -45.4 |
| CCc1[nH]nc(NC(=O)c2ccc(Cl)cn2)c1C | -9.69 |
| Cc1cc(C(=O)N2CCCC(c3cc(=O)nc4n3CCC4)C2)on1 (stereo not drawn) | -1.28 |
| COC1CCN(C(=O)c2ccccc2NCc2cccnc2)CC1 | -7.22 |
| COCC(C)N(C)C(=O)CCc1c(C)nc2c(C#N)cnn2c1C (stereo not drawn) | -43.3 |
| Cn1cc(C(=O)N2CCN(Cc3ccsc3)CC2)cn1 | -10 |
| COc1cccc2c1ccn2CCC(=O)NCCCC(=O)O | 9.64 |

| SMILES | cytotoxicity at 10 µM [%] |
| --- | --- |
| CN(C)C1(CNc2nccc(-c3cnn(C)c3)n2)CCSC1 (stereo not drawn) | -126 |
| CC(C)(C)c1nnc2n1C(C(=O)N1CCCC1)CC2 (stereo not drawn) | 1.61 |
| O=c1[nH]c(-c2ccc(F)c(F)c2)nc2c1CCNC2 | 2.06 |
| COCCN1C(=O)CCC12CCCN(Cc1ccccc1F)C2 (stereo not drawn) | 3.64 |
| COc1ccc(-c2cnc(N)nc2C2CCCNC2)cc1 (stereo not drawn) | -1.51 |
| Cc1ncc2c(n1)CN(CC(=O)Nc1c(C)nn(C)c1C)CC2 | -11.1 |
| CCC(=O)Nc1cc(Cl)ccc1C(=O)N(C)Cc1noc(CC)n1 | 7.1 |
| CS(=O)(=O)c1ccc(-c2nc(C(=O)N3CCCC3)n3ccccc23)cc1 | 6 |
| c1ccc(-c2nc(CN3CCCC3Cn3cccn3)no2)cc1 (stereo not drawn) | -6.69 |
| CC(SCc1ccc(Br)c2cccnc12)C(N)=O (stereo not drawn) | 1.67 |
| CCNC(=O)c1cc2n(n1)CCCO2 | 1.25 |
| O=C(NCc1ccco1)[C@@]12CCO[C@@H]1CCN(Cc1nccs1)C2 | 14.6 |
| CC(C)c1nccc(CN2CCCC(O)(CN(C)C)CC2)n1 (stereo not drawn) | -2.01 |
| CCn1ccnc1CN1CCN(Cc2cccc(C#N)c2)CC1 | -22.3 |
| Cc1ccsc1-c1nccn1CCN(C)S(C)(=O)=O | -7.36 |
| Cc1cc(C(=O)NS(C)(=O)=O)ccc1I | 6.85 |
| O=S(=O)(Cc1ccccc1)c1nnc(N2CCCC2)s1 | -6.27 |
| Cc1cc(C)c(CNC(=O)NCc2ccc3c(c2)OCCO3)c(=O)[nH]1 | -11.6 |
| CCC(=O)N(CC)CCc1nccs1 | 9.66 |
| Cc1nc(N2CCOCC2)nc2c1CCN(C(=O)C1(C#N)CC1)CC2 | -117 |
| Cc1ccccc1CNc1nc(O)cc(C2CC(=O)N(C)C2)n1 (stereo not drawn) | -0.336 |
| CCN1CCN(c2ccc(NC(C)c3nc(C(C)C)no3)c(C)c2)CC1 (stereo not drawn) | -10 |
| CC(C)c1nc(C2CCCN2CCc2ccccn2)no1 (stereo not drawn) | 3.38 |

| SMILES | cytotoxicity at 10 µM [%] |
| --- | --- |
| COc1ccc(-c2cc(C3CCN(C(C)=O)CC3)ccn2)cc1 | -5.05 |
| O=C(Cc1ccccc1)N1Cc2nccn2CC(CN2CCCC2)C1 (stereo not drawn) | -101 |
| CC(C)Cc1noc(CN(C)c2cc(C(C)C)nc3ccnn23)n1 | -7.55 |
| NC(=O)C(Nc1ccc(Cl)cc1)c1ccc(F)cc1 (stereo not drawn) | -0.82 |
| Cc1ncc(CN2CCOC(c3ccc(-c4cnn(C)c4)cn3)C2)s1 (stereo not drawn) | -23 |
| CCCNC(=O)Cn1nc(C)c2cnn(C(C)(C)C)c2c1=O | -3.57 |
| O=C(c1cccs1)N1CCCC(c2cc(C(F)F)n3ncnc3n2)C1 (stereo not drawn) | -23.4 |
| Cc1ccc(CN2CCC3(CCC3NC(=O)c3ccn(C)c3)CC2)s1 (stereo not drawn) | -151 |
| CCn1cnnc1C1CCN(C(=O)c2ccc(C(=O)OC)s2)CC1 | -8.16 |
| Cc1cc(C)nc(Nc2nccnc2C2CCCN(C(CO)CO)C2)n1 (stereo not drawn) | 0.216 |
| Cn1ccnc1CN1CCN(CCOc2ccccc2F)CC1 | -10.9 |
| Cn1cc(CNC2CC3(CCN(CC4CC4)CC3)c3ccccc32)cn1 (stereo not drawn) | -8.22 |
| c1cnc(-c2cnc(N3CCSCC3)nc2C2CC2)cn1 | 17.3 |
| CCOCCCNC(=O)c1nn(CC)cc1Br | 1.77 |
| COCC1CCN(CCCc2cn[nH]c2)CC1 | 11.3 |
| CNC(=O)C(C)(C)NC(=O)c1cc(COc2cccc(C(C)=O)c2)[nH]n1 | 3.69 |
| CC(C)CN(Cc1ccc(O)c(C(=O)O)c1)Cc1cnn(C)c1 | -3.86 |
| OCCOc1cc(F)ccc1NCc1cccc(F)c1F | -6.14 |
| Cc1ccc(-c2cn(C3CCN(C(=O)[C@H]4CCCO4)CC3)nn2)cc1 | -8.93 |
| Cc1cc(C[C@@H]2COC[C@@H]2NC(=O)CN2CCc3ccccc3C2)on1 | 6.7 |
| Cc1noc(CN2CCN(C(=O)N(C)C)CC2)n1 | -1.22 |
| Cc1cc(=O)n2ncnc2n1CC(O)c1ccccc1Cl (stereo not drawn) | 1.67 |
| c1cnc(N2CCc3onc(CN4CCOCC4)c3C2)cn1 | 14.1 |

| SMILES | cytotoxicity at 10 µM [%] |
| --- | --- |
| CC1CCN(S(=O)(=O)N2CCn3cccc3C2C)CC1 (stereo not drawn) | -0.224 |
| Cc1ccc(OC2(C(=O)O)CCN(C/C=C/c3ccco3)CC2)c(C)n1 | 0.449 |
| CC(C)(C)C(=O)N1C[C@@H]2COC[C@]2(c2nnc(C3CC3)o2)C1 | -2.47 |
| Cc1cc(C)n(-c2ccc(CNCc3ccc(F)c(F)c3)cn2)n1 | -8.77 |
| Cc1cc(C)cc(OCCN(C)Cc2ccc(S(=O)(=O)N(C)C)o2)c1 | 8.2 |
| COc1ccc(F)cc1CN(CC(N)=O)C(C)C | -1.68 |
| NC(=O)NCC(=O)N1CCCC(c2nccn2Cc2ccncc2)C1 (stereo not drawn) | 5.07 |
| O=C(COc1coc(CN2CCSCC2)cc1=O)c1ccccc1 | 9.21 |
| CN(C(=O)NCc1ccncc1)C1CCN(c2ccccc2)C1=O (stereo not drawn) | -13.5 |
| CN(CC(=O)N(C)C(c1cccnc1)c1ccc(F)c(F)c1)C1CC1 (stereo not drawn) | -3.57 |
| CCc1nc(CN2CCOC(CN(C)c3cccnn3)C2)cs1 (stereo not drawn) | 5.35 |
| Cn1ccc(CS(=O)(=O)Cc2ccccc2)cc1=O | 6.02 |
| Cc1c(CNC(=O)C2CCCN2C(=O)C2CC2)oc2ccccc12 (stereo not drawn) | 5.6 |
| Cc1cn([C@H]2CCNC[C@]2(C)O)c(=O)[nH]c1=O | -6.22 |
| CCS(=O)(=O)N1C[C@H]2CC[C@](O)(c3ccc(C)cc3)[C@H]2C1 | -23.2 |
| O=C(CN1CCOC(CNc2cccnn2)C1)NCc1cccs1 (stereo not drawn) | -14 |
| COc1ccc(C(=O)N2CCN(C(=O)c3csc(C(C)C)n3)CC2)cc1 | -10.4 |
| O=C1NCc2ccccc2CC12CCN(Cc1ccncc1Cl)C2 (stereo not drawn) | 8.27 |
| CS(=O)(=O)CC1(CNc2cc(C#N)c3cc(Cl)ccc3n2)CC1 | -4.06 |
| CCN(CC)S(=O)(=O)N(CC)Cc1ccc2c(c1)OCCO2 | 4.66 |
| COCCN1C=NC2(CCC(C(=O)Nc3ccc(C)cc3)CC2)C1=O (stereo not drawn) | 15.1 |
| COc1cc(OC)nc(N2CCCC(c3nccn3CCN(C)C)C2)n1 (stereo not drawn) | 5.12 |
| COc1cc(C(C)=O)ccc1SCC(=O)Nc1ccc(C)cn1 | 4.43 |

| SMILES | cytotoxicity at 10 µM [%] |
| --- | --- |
| CN(C)C(=O)c1ccc(C(C(=O)O)N(C)Cc2ccccc2Cl)cc1 (stereo not drawn) | -54.6 |
| C1CCC(c2nn3c(C4CCCO4)nnc3s2)C1 (stereo not drawn) | 8.51 |
| Cc1cccc(COCC2c3nnn(C)c3CCN2Cc2ccoc2)n1 (stereo not drawn) | -142 |
| CC(=O)N1CCC(N2CC(Cc3nccc4ccn(C)c34)C2)CC1 | 17.7 |
| CSCCCNC(=O)Nc1cccc(-c2nccn2C)c1 | -6.25 |
| COc1cccc(S(=O)(=O)N2C[C@@H](O)[C@H](N(C)C)C2)c1 | 5.76 |
| Cc1nc(CNC2CCc3ncnn3C2)oc1C (stereo not drawn) | -3.86 |
| CC(=O)N1CCC(N[C@@H]2CO[C@H](CNC(=O)C3CCCC3)[C@H]2O)CC1 | -2.17 |
| C=C(C)COc1cccc(CNC(COC)c2ccnn2C)c1 (stereo not drawn) | -3.57 |
| CC1CN(c2cc(CNCc3cccc4c3OCCO4)ccn2)CCO1 (stereo not drawn) | 3.96 |
| COCc1cc(N(C)Cc2cc(C(C)(C)C)n[nH]2)ncn1 | -1.15 |
| CC(=O)C(C)CC(=O)N(Cc1cccc(C)c1)C(C)C (stereo not drawn) | -3.73 |
| COCc1ccccc1CNc1nnc(C)c(C)c1C#N | -2.48 |
| COCc1cnc2n1CCN(C(=O)C1=CCCC1)C2C (stereo not drawn) | 2.75 |
| CC(CN1CCOC1=O)NC(=O)c1cccc(C#N)c1 (stereo not drawn) | -8.37 |
| COc1c(C2CCCN2C(=O)c2ccnc(C)n2)c(C)nn1C (stereo not drawn) | -12 |
| COCc1cncc2c1CCN(C(=O)c1ccc(C)o1)C2 | 0.388 |
| O=S1(=O)NCC2(CCNCC2)COc2ccccc21 | -2.75 |
| O=C(Nc1ccc2c(c1)OCCO2)N1CCCN(Cc2cccs2)CC1 | 3.45 |
| COc1cc(OC)c(C2CC(=O)Oc3cc(C)[nH]c(=O)c32)cc1OC (stereo not drawn) | -4.81 |
| CCC(=O)N1CCC(c2cncc(Oc3cccnc3)n2)CC1 | -4.69 |
